Format in all cases: functional, organism-based
Assay [1] is filed under the species Homo sapiens. Nature of the assay: Inhibitory activity against thrombin (0.03 U/mL) induced aggregation in Human Platelets. A digest of the protocol:
(§1)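 Washed platelets from drug-free (≥10 days) human volunteers, suspended in modified Tyrode's solution pH 7.4 at 3 × 10^8/mL. Compound preincubated 3 min at 37 °C before agonist addition. Aggregation read turbidometrically (Born method, Mustard modification) in a dual-channel aggregometer. Values mean ± SEM from four to six donors; tested up to 400 μM.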

Assay [2] is filed under the species Homo sapiens. The assay is described as follows: Inhibitory activity against phospholipase C (PLC 0.05 U/mL) induced aggregation in Human Platelets. Put shortly:
as §1

For assay [3], the species on record is Homo sapiens. The assay is described as follows: Inhibitory activity against endoperoxide (U-46,619 2 uM) induced aggregation in Human Platelets. A digest of the protocol: as §1
The species entered for assay [4] is Homo sapiens. The assay is described as follows: Inhibitory activity against endoperoxide (U-46,619 2 uM) induced aggregation in Human Platelets; NI is No Inhibitory activity up to a concentration of 400 uM. A digest of the protocol:
as §1

The species entered for assay [5] is Homo sapiens. The assay is described as follows: Inhibitory activity against thrombin (0.03 U/mL) induced aggregation in Human Platelets; NI is No Inhibitory activity up to a concentration of 400 uM. A digest of the protocol:
as §1

The IC50 is the point on the concentration scale where inhibition reaches its midpoint. As for `COc1cc(C[C@@H]2NCCc3cc(O)c(O)cc32)cc(OC)c1OC` [TRETOQUINOL], the results for the IC50 in the assay filed under Homo sapiens [1], in the assay listed under Homo sapiens [2] and in the assay filed under Homo sapiens [3] were 50 µM, 50 µM and 11 µM, respectively.
On to `COc1cc(CC2NCCCc3cc4c(cc32)OCO4)cc(OC)c1OC` (configuration not stated), for which the results for the IC50 in the assay listed under Homo sapiens [2], in the assay filed under Homo sapiens [4] and in the assay listed under Homo sapiens [5] were 3 µM, “No inhibition” and “No inhibition”, respectively.
`COc1cc(CC2NCCCc3cc(O)c(O)cc32)cc(OC)c1OC` (configuration not stated): the IC50 in the assay listed under Homo sapiens [2] is 30 µM; in the assay listed under Homo sapiens [4] it was “No inhibition”; in the assay listed under Homo sapiens [5], “No inhibition”.
Take `COc1cc(C[C@H]2NCCc3cc(O)c(O)cc32)cc(OC)c1OC`: the IC50 was 150 µM in the assay filed under Homo sapiens [1], 175 µM in the assay listed under Homo sapiens [2] and 0.14 µM in the assay filed under Homo sapiens [3].

The values above are taken from ChEMBL document CHEMBL1123391, “Synthesis and investigation of the beta-adrenoceptor agonist and platelet antiaggregatory properties of 1,7,8-trisubstituted 2,3,4,5-tetrahydro-1H-2-benzazepine analogues of trimetoquinol” (J Med Chem, 1986).
